Experimental data published in ChEMBL document CHEMBL4428036, “Discovery of novel berberine imidazoles as safe antimicrobial agents by down regulating ROS generation” (Bioorg Med Chem Lett, 2016).
In brackets after ≈: the same amount, converted by molar mass. Activity calls are given as the source filed them. The rule behind the calls is not given here.

Key:
[1] = Antimicrobial activity against Eberthella typhosa ATCC 14028 incubated for 24 hrs by NCCLS protocol based method; assay type: functional; details: ATCC 14028, 24 h
Method in brief: (§1)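 Standard two-fold serial broth microdilution in 96-well plates per NCCLS; MIC (µg/mL) read as lowest concentration giving complete inhibition of microbial growth. Berberine, chloromycin and norfloxacin served as positive controls.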

[2] = tested on: Pseudomonas aeruginosa; test: Antimicrobial activity against Pseudomonas aeruginosa ATCC 27853 incubated for 24 hrs by NCCLS protocol based method; assay type: functional; details: ATCC 27853, 24 h
Method in brief: (§2)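 Two-fold serial broth microdilution in 96-well plates per NCCLS standards. MIC (µg/mL) taken as the lowest concentration giving complete growth inhibition. Berberine, chloromycin and norfloxacin were positive controls for bacteria; fluconazole for fungi.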

[3] = tested on: Escherichia coli; test: Antimicrobial activity against Escherichia coli JM109 incubated for 24 hrs by NCCLS protocol based method; assay type: functional; details: JM109, 24 h; method in brief: as §2
[4] = tested on: Proteus hauseri; test: Antimicrobial activity against Bacillus proteus ATCC13315 incubated for 24 hrs by NCCLS protocol based method; assay type: functional; details: ATCC13315, 24 h; method in brief: as §2
[5] = tested on: Staphylococcus aureus; test: Antimicrobial activity against methicillin-resistant Staphylococcus aureus N315 incubated for 24 hrs by NCCLS protocol based method; assay type: functional; details: N315, 24 h; method in brief: as §1
[6] = tested on: Staphylococcus aureus; test: Antimicrobial activity against Staphylococcus aureus ATCC 25923 incubated for 24 hrs by NCCLS protocol based method; assay type: functional; details: ATCC 25923, 24 h; method in brief: as §2
[7] = tested on: Bacillus subtilis; test: Antimicrobial activity against Bacillus subtilis ATCC 6633 incubated for 24 hrs by NCCLS protocol based method; assay type: functional; details: ATCC 6633, 24 h; method in brief: as §2
[8] = tested on: Micrococcus luteus; test: Antimicrobial activity against Micrococcus luteus ATCC 4698 incubated for 24 hrs by NCCLS protocol based method; assay type: functional; details: ATCC 4698, 24 h; method in brief: as §2
[9] = tested on: Cyberlindnera jadinii; test: Antimicrobial activity against Candida utilis ATCC 9950 incubated for 24 hrs by NCCLS protocol based method; assay type: functional; details: Williopsis jadinii, ATCC 9950, 24 h
[10] = tested on: Aspergillus flavus; test: Antimicrobial activity against Aspergillus flavus ATCC 204304 incubated for 24 hrs by NCCLS protocol based method; assay type: functional; details: ATCC 204304, 24 h
[11] = tested on: Saccharomyces cerevisiae; test: Antimicrobial activity against beer yeast ATCC 9763 incubated for 24 hrs by NCCLS protocol based method; assay type: functional; details: ATCC 9763, 24 h
[12] = Antimicrobial activity against Candida mycoderma ATCC 9888 incubated for 24 hrs by NCCLS protocol based method; assay type: functional, Candida vini; details: Kregervanrija fluxuum, ATCC 9888, 24 h
[13] = tested on: Candida albicans; test: Antimicrobial activity against Candida albicans ATCC 10231 incubated for 24 hrs by NCCLS protocol based method; details: ATCC 10231, 24 h
[14] = tested on: HepG2; test: (§3) Cytotoxicity against human HepG2 cells assessed as cell viability at 6.25 to 100 ug/ml by MTT assay; assay type: cell-based; details: hepg2
Method in brief: (§4)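 HepG2 cells exposed to compound up to 100 μg/mL. Viability read by colorimetric MTT assay with berberine as control. Mean of three parallels ± one standard deviation.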

[15] = as §3; assay type: cell-based; details: HepG2 cells, read-out: Activity; method in brief: as §4
[16] = tested on: HepG2; test: Induction of ROS production in human HepG2 cells at 6.25 to 100 uM by DCFH-DA as probe based fluorescence microscopy; assay type: functional, cell-based
Method in brief: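 Intracellular ROS detected with the fluorescent probe DCFH-DA and imaged by fluorescence microscopy. Compounds tested at 6.25, 12.5, 25, 50 and 100 μM, with berberine for comparison.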

[17] = tested on: Calf thymus DNA; test: Binding affinity to calf thymus DNA by UV-Visible spectroscopy; assay type: nucleic-acid assay; details: Bos taurus
Method in brief: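 Calf thymus DNA held at a fixed concentration in Tris-HCl buffer pH 7.4, titrated with increasing compound. UV-vis absorption spectra recorded in 1.0 cm quartz cells, following the 260 nm DNA band. DNA concentration set from A260 using ε260 = 6600 L mol⁻¹ cm⁻¹ per phosphate. Purity confirmed by A260/A280 > 1.8.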

[18] = tested on: Calf thymus DNA; test: Binding affinity to calf thymus DNA by neutral red dye based UV-Visible spectroscopy; assay type: nucleic-acid assay; details: Bos taurus

CCc1nc(C)cn1Cc1cc(OC)c(O)c2c[n+]3c(cc12)-c1cc2c(cc1CC3)OCO2.[Cl-]
MIC [1]: 128 µg/mL | MIC [2]: 128 µg/mL | MIC [3]: 128 µg/mL | MIC [4]: 128 µg/mL | MIC [5]: 64 µg/mL | MIC [6]: 64 µg/mL | MIC [7]: 128 µg/mL | MIC [8]: 64 µg/mL | MIC80 [9]: 128 µg/mL | MIC80 [10]: 128 µg/mL | MIC80 [11]: 128 µg/mL | MIC80 [12]: 128 µg/mL | MIC80 [13]: 128 µg/mL

CCCCCCCCCCCc1nccn1Cc1cc(OC)c(O)c2c[n+]3c(cc12)-c1cc2c(cc1CC3)OCO2.[Cl-]
MIC [1]: 256 µg/mL | MIC [2]: 256 µg/mL | MIC [3]: 256 µg/mL | MIC [4]: 128 µg/mL | MIC [5]: 64 µg/mL | MIC [6]: 128 µg/mL | MIC [7]: 128 µg/mL | MIC [8]: 128 µg/mL | MIC80 [9]: 256 µg/mL | MIC80 [10]: 256 µg/mL | MIC80 [11]: 128 µg/mL | MIC80 [12]: 128 µg/mL | MIC80 [13]: 128 µg/mL

COc1ccc2cc3[n+](cc2c1OC)CCc1cc2c(cc1-3)OCO2.[Cl-] [BERBERINE CHLORIDE]
MIC [1]: 512 µg/mL | MIC [2]: 256 µg/mL | MIC [3]: 512 µg/mL | MIC [4]: 256 µg/mL | MIC [5]: 128 µg/mL | MIC [6]: 512 µg/mL | MIC [7]: 512 µg/mL | MIC [8]: 512 µg/mL | MIC80 [9]: 256 µg/mL | MIC80 [10]: 512 µg/mL | MIC80 [11]: 128 µg/mL | MIC80 [12]: 128 µg/mL | Activity [14]: Toxic | MIC80 [13]: 512 µg/mL

COc1cc(Cn2ccnc2)c2cc3[n+](cc2c1O)CCc1cc2c(cc1-3)OCO2.[Cl-]
MIC [1]: 1 µg/mL | MIC [2]: 64 µg/mL | MIC [3]: 32 µg/mL | MIC [4]: 64 µg/mL | MIC [5]: 32 µg/mL | MIC [6]: 32 µg/mL | MIC [7]: 8 µg/mL | MIC [8]: 16 µg/mL | MIC80 [9]: 32 µg/mL | MIC80 [10]: 64 µg/mL | MIC80 [11]: 32 µg/mL | MIC80 [12]: 128 µg/mL | viability [15]: > 87% | Activity [16]: Active | K [17]: 5.22 ×10³ L/mol | Activity [18]: Active | MIC80 [13]: 64 µg/mL

COc1cc(Cn2cnc(C)c2)c2cc3[n+](cc2c1O)CCc1cc2c(cc1-3)OCO2.[Cl-]
MIC [1]: 64 µg/mL | MIC [2]: 128 µg/mL | MIC [3]: 32 µg/mL | MIC [4]: 32 µg/mL | MIC [5]: 32 µg/mL | MIC [6]: 8 µg/mL | MIC [7]: 32 µg/mL | MIC [8]: 16 µg/mL | MIC80 [9]: 64 µg/mL | MIC80 [10]: 64 µg/mL | MIC80 [11]: 32 µg/mL | MIC80 [12]: 128 µg/mL | MIC80 [13]: 128 µg/mL

OC(Cn1cncn1)(Cn1cncn1)c1ccc(F)cc1F [FLUCONAZOLE]
MIC80 [9]: 8 µg/mL (≈ 26.1 µM) | MIC80 [10]: 256 µg/mL (≈ 836 µM) | MIC80 [11]: 16 µg/mL (≈ 52.2 µM) | MIC80 [12]: 32 µg/mL (≈ 104 µM) | MIC80 [13]: 32 µg/mL (≈ 104 µM)

CCn1cc(C(=O)O)c(=O)c2cc(F)c(N3CCNCC3)cc21 [NORFLOXACIN]
MIC [1]: 4 µg/mL (≈ 12.5 µM) | MIC [2]: 2 µg/mL (≈ 6.26 µM) | MIC [3]: 16 µg/mL (≈ 50.1 µM) | MIC [4]: 4 µg/mL (≈ 12.5 µM) | MIC [5]: 8 µg/mL (≈ 25.1 µM) | MIC [6]: 2 µg/mL (≈ 6.26 µM) | MIC [7]: 1 µg/mL (≈ 3.13 µM) | MIC [8]: 2 µg/mL (≈ 6.26 µM)

CCCCCCCCCCCCCCCCCc1nccn1Cc1cc(OC)c(O)c2c[n+]3c(cc12)-c1cc2c(cc1CC3)OCO2.[Cl-]
MIC [1]: 512 µg/mL | MIC [2]: 256 µg/mL | MIC [3]: 256 µg/mL | MIC [4]: 256 µg/mL | MIC [5]: 128 µg/mL | MIC [6]: 256 µg/mL | MIC [7]: 256 µg/mL | MIC [8]: 256 µg/mL | MIC80 [9]: 512 µg/mL | MIC80 [10]: 256 µg/mL | MIC80 [11]: 256 µg/mL | MIC80 [12]: 256 µg/mL | MIC80 [13]: 256 µg/mL

COc1cc(Cn2ccnc2C)c2cc3[n+](cc2c1O)CCc1cc2c(cc1-3)OCO2.[Cl-]
MIC [1]: 32 µg/mL | MIC [2]: 64 µg/mL | MIC [3]: 32 µg/mL | MIC [4]: 64 µg/mL | MIC [5]: 32 µg/mL | MIC [6]: 16 µg/mL | MIC [7]: 64 µg/mL | MIC [8]: 16 µg/mL | MIC80 [9]: 32 µg/mL | MIC80 [10]: 32 µg/mL | MIC80 [11]: 16 µg/mL | MIC80 [12]: 128 µg/mL | MIC80 [13]: 64 µg/mL

CCCc1nccn1Cc1cc(OC)c(O)c2c[n+]3c(cc12)-c1cc2c(cc1CC3)OCO2.[Cl-]
MIC [1]: 64 µg/mL | MIC [2]: 128 µg/mL | MIC [3]: 64 µg/mL | MIC [4]: 64 µg/mL | MIC [5]: 32 µg/mL | MIC [6]: 16 µg/mL | MIC [7]: 64 µg/mL | MIC [8]: 32 µg/mL | MIC80 [9]: 128 µg/mL | MIC80 [10]: 128 µg/mL | MIC80 [11]: 32 µg/mL | MIC80 [12]: 128 µg/mL | MIC80 [13]: 64 µg/mL

COc1cc(Cn2cc(C)nc2C)c2cc3[n+](cc2c1O)CCc1cc2c(cc1-3)OCO2.[Cl-]
MIC [1]: 128 µg/mL | MIC [2]: 128 µg/mL | MIC [3]: 128 µg/mL | MIC [4]: 128 µg/mL | MIC [5]: 64 µg/mL | MIC [6]: 64 µg/mL | MIC [7]: 128 µg/mL | MIC [8]: 64 µg/mL | MIC80 [9]: 128 µg/mL | MIC80 [10]: 128 µg/mL | MIC80 [11]: 256 µg/mL | MIC80 [12]: 128 µg/mL | MIC80 [13]: 128 µg/mL

CCc1nccn1Cc1cc(OC)c(O)c2c[n+]3c(cc12)-c1cc2c(cc1CC3)OCO2.[Cl-]
MIC [1]: 64 µg/mL | MIC [2]: 64 µg/mL | MIC [3]: 32 µg/mL | MIC [4]: 64 µg/mL | MIC [5]: 16 µg/mL | MIC [6]: 8 µg/mL | MIC [7]: 32 µg/mL | MIC [8]: 16 µg/mL | MIC80 [9]: 64 µg/mL | MIC80 [10]: 128 µg/mL | MIC80 [11]: 16 µg/mL | MIC80 [12]: 256 µg/mL | MIC80 [13]: 64 µg/mL

CCCCc1nccn1Cc1cc(OC)c(O)c2c[n+]3c(cc12)-c1cc2c(cc1CC3)OCO2.[Cl-]
MIC [1]: 128 µg/mL | MIC [2]: 128 µg/mL | MIC [3]: 128 µg/mL | MIC [4]: 128 µg/mL | MIC [5]: 32 µg/mL | MIC [6]: 32 µg/mL | MIC [7]: 64 µg/mL | MIC [8]: 32 µg/mL | MIC80 [9]: 256 µg/mL | MIC80 [10]: 64 µg/mL | MIC80 [11]: 64 µg/mL | MIC80 [12]: 256 µg/mL | MIC80 [13]: 64 µg/mL
